Published values of several laboratories.
Protocols differ between the studies behind these lines.
CASP7: Caspase-7 (CASP7, Homo sapiens, UniProt P55210)
PTGS2: Prostaglandin G/H synthase 2 (PTGS2, Homo sapiens, UniProt P35354)
NPY2R: Neuropeptide Y receptor type 2 (NPY2R, Homo sapiens, UniProt P49146)
Dipeptidyl peptidase 2: Dipeptidyl peptidase 2 (Homo sapiens, UniProt Q9UHL4)

N=C(N)c1ccc2cc(OC(=O)c3ccc(N=C(N)N)cc3)ccc2c1 — inhibition (CASP7; enzyme activity, inhibitor; 10 µM): 1%
O=C(Nc1cccnn1)N1CCN([C@@H]2CCOc3cc(C(F)(F)F)ccc32)CC1 — inhibition (Glucagon receptor (GCGR, Homo sapiens, UniProt P47871); cell-free assay; 20 µM): -1%
Cc1ccc(-c2nc3ccccc3s2)c(-c2cccc(O)c2)c1 — inhibition (PTGS2; enzyme activity, inhibitor, absorbance; 10 µM): 29%
CC(C)N1CCC[C@H]1CNC(=O)c1cn(C2CCCC2)c(=O)c2c1c1ccccc1n2C — inhibition (NPY2R; ligand displacement, radioligand; 10 µM): 3%
Oc1ccc(-c2ncccc2-c2nc3ccccc3s2)cc1 — inhibition (PTGS2; enzyme activity, inhibitor, absorbance; 10 µM): 8%
CCN(CC)CCCC[C@H](NC(=O)[C@H](CC(C)C)NC(=O)[C@H](C)NC(=O)[C@H](Cc1ccccc1)NC(=O)c1ccc(C(C)(C)C)cc1)C(=O)N[C@@H](CO)C(=O)OC — inhibition (NPY2R; ligand displacement, radioligand; 10 µM): 10%
Nc1ccc(-c2ccccc2)c(-c2nc3ccccc3s2)c1 — inhibition (PTGS2; enzyme activity, inhibitor, absorbance; 10 µM): 12.4%
CN(C)C(=O)COC(=O)Cc1ccc(OC(=O)c2ccc(NC(=N)N)cc2)cc1 — inhibition (Ubiquitin carboxyl-terminal hydrolase isozyme L3 (UCHL3, Homo sapiens, UniProt P15374); enzyme activity, inhibitor; 10 µM): 3%
COc1cc(Nc2ncc(F)c(Nc3ccc4c(n3)NC(=O)C(C)(C)O4)n2)cc(OC)c1OC — inhibition (Serine/threonine-protein kinase pim-3 (PIM3, Homo sapiens, UniProt Q86V86); binding, competition with immobilised ligand; 10 µM): 38%
CCOC(=O)c1ccc(OC(=O)CCCCCNC(=N)N)cc1 — inhibition (Dipeptidyl peptidase 2; enzyme activity, inhibitor; 10 µM): 83%
CC(C)C[C@H](NC(=O)[C@H](Cc1ccccc1)NC(=O)c1cnccn1)B(O)O — inhibition (Dipeptidyl peptidase 2; enzyme activity, inhibitor; 33 µM): 78.7%
CC(=O)N[C@@H](CC(=O)O)C(=O)N[C@@H](CC(N)=O)C(=O)N[C@@H](CC(C)C)C(=O)N[C@H](C=O)CC(=O)O — inhibition (CASP7; enzyme activity, inhibitor; 5 nM): 8%
Cc1ccc(-c2nc3ccccc3s2)c(-c2ccc(S(N)(=O)=O)cc2)c1 — inhibition (PTGS2; enzyme activity, inhibitor, absorbance; 10 µM): 87.3%
N#Cc1ccc(NCCNCC(=O)N2N=CCC2C#N)nc1 (centres unmarked) — inhibition (Dipeptidyl peptidase 2; enzyme activity, inhibitor; 100 µM): 77%
NS(=O)(=O)c1ccc(-c2ncc(Cl)cc2-c2nc3ccccc3s2)cc1 — inhibition (PTGS2; enzyme activity, inhibitor, absorbance; 10 µM): 100%
C1=Cc2ccccc2Nc2ccccc21 — inhibition (Dihydrofolate reductase (folA, Escherichia coli, UniProt P0ABQ4); enzyme activity, inhibitor; 1 mM): ~87%
Cn1cc(-c2cc(F)cc(N3CCn4c(cc5c4CCCC5)C3=O)c2CO)cc(Nc2ccc(N3CCN(C4COC4)CC3)cn2)c1=O — inhibition (Protein kinase C zeta type (PRKCZ, Homo sapiens, UniProt Q05513); enzyme activity, inhibitor; 0.1 µM): -2%
C#Cc1n[nH]c2c(-c3cn(C(C)c4ccccn4)c(=O)[nH]c3=O)cc(F)cc12 (centres unmarked) — inhibition (Ribosomal protein S6 kinase beta-1 (RPS6KB1, Homo sapiens, UniProt P23443); enzyme activity, inhibitor; 1 µM): -2.1%
Cn1cc(-c2cccc(N3CCc4c(sc5c4CC(C)(C)C5)C3=O)c2CO)cc(Nc2ccncn2)c1=O — inhibition (Dual specificity tyrosine-phosphorylation-regulated kinase 3 (DYRK3, Homo sapiens, UniProt O43781); enzyme activity, inhibitor; 1 µM): 6%
Nc1ccc(-c2nc3ccccc3s2)c(-c2ccc(O)cc2)c1 — inhibition (PTGS2; enzyme activity, inhibitor, absorbance; 10 µM): 15.3%
